# The source made the active and inactive calls. The calls are words filed in the database; no cut-off is given here.
# Tests used:
# [1] = tested on: R2; test: Antiproliferative activity against chinese hamster R2 cells assessed as reduction of viable cells after 96 hrs; conditions: Cricetulus griseus, R2, 96 h
# [2] = tested on: R2; test: Decrease in intracellular ATP concentration in chinese hamster R2 cells expressing human PCFT at 1 uM after 24 hrs by HPLC relative to control at pH 6.8; format: functional, Cricetulus griseus; design: scale not given: the % may be the effect or the level left
# Summary of the method: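 R2/hPCFT4 CHO cells seeded in folate-free RPMI 1640 with 10% dialysed FBS and 25 nM leucovorin (pH 7.2). After 24 h, switched to the same medium buffered to pH 6.8 with 25 mM PIPES/25 mM HEPES. Drug at 1 µM, or vehicle (0.5% DMSO or H2O), for 24 h. Nucleotides extracted; ATP quantified by HPLC against vehicle control.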
# [3] = tested on: Mus musculus; test: Toxicity in human IGROV1 cells expressing human RFC, FRalpha and PCFT xenografted SCID mouse assessed as weight loss at 25 mg/kg, iv administered on days 3, 7, 11, 15, and 19 postimplantation measured on day 8 post last treatment; format: organism-based, IGROV-1; design: dose 25 mg/kg, route intravenous; conditions: in vivo
# Summary of the method: (§1)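 Female ICR SCID mice (10 weeks old) were fed a folate-deficient or folate-replete diet from 24 days before implant. IGROV1 tumor fragments (30–60 mg) were implanted bilaterally s.c. by trocar, and mice were randomized. Dosing was i.v. on a Q4dx5 schedule (days 3, 7, 11, 15, 19). Mice were weighed daily to track weight-loss nadir and recovery.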
# [4] = tested on: Mus musculus; test: Toxicity in human IGROV1 cells expressing human RFC, FRalpha and PCFT xenografted SCID mouse assessed as weight loss at 40 mg/kg, iv administered on days 3, 7, 11, 15, and 19 postimplantation measured on day 21; format: organism-based, IGROV-1; design: dose 40 mg/kg, route intravenous; conditions: in vivo
# Summary of the method: (§2)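 Female ICR SCID mice, 10 weeks old, on a folate-deficient diet from 24 days before implant. Bilateral subcutaneous IGROV1 tumour fragments (30–60 mg, by trocar); mice pooled, then randomised. IV dosing on days 3, 7, 11, 15 and 19. Mice weighed daily; tumours measured by caliper 2–3 times weekly; mice sacrificed at 1500 mg tumour burden. Weight-loss nadir and recovery recorded.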
# [5] = target: T1, Proton-coupled folate transporter (Homo sapiens) (UniProt Q96NT5); test: Inhibition of human PCFT-mediated [3H]MTX uptake expressed in chinese hamster R2 cells at pH 6.8 […] relative to PMX; format: cell-based; conditions: concentration not given here
# T1 sequence (whole entry): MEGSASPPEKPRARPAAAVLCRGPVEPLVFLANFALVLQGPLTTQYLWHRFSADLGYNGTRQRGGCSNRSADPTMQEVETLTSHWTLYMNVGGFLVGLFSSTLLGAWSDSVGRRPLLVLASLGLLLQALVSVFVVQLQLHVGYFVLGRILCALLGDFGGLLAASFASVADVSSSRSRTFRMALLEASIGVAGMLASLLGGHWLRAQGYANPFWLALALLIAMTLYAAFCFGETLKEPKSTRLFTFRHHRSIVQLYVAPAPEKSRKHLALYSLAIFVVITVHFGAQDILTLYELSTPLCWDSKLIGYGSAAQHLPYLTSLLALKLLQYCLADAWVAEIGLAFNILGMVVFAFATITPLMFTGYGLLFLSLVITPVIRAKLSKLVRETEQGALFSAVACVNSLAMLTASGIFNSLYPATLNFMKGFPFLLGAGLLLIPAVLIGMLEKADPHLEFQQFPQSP
# [6] = target: T1, Proton-coupled folate transporter (Homo sapiens); test: Inhibition of human PCFT-mediated [3H]MTX uptake expressed in chinese hamster R2 cells at pH 5.5 by dixon plot analysis relative to PMX; format: cell-based; conditions: concentration not given here
# [7] = tested on: IGROV-1; test: Antitumor activity against human IGROV1 cells expressing human RFC, FRalpha and PCFT xenografted in SCID mouse assessed as tumor growth inhibition at 25 mg/kg, iv administered on days 3, 7, […], […], and […] postimplantation; format: functional
# [8] = tested on: IGROV-1; test: Antitumor activity against human IGROV1 cells expressing human RFC, FRalpha and PCFT xenografted in standard folate diet fed SCID mouse assessed as tumor growth inhibition at 25 to 40 mg/kg, iv administered on days 3, 7, […], […], and […] postimplantation; format: functional; conditions: dose mg/kg 25-40
# [9] = Inhibition of GARFTase in chinese hamster R2 cells expressing human PCFT assessed as incorporation of [14C]glycine into [14C]formyl GAR in the presence of 4 uM azaserine; format: cell-based, Cricetulus griseus
# [10] = tested on: R2; test: Antiproliferative activity against chinese hamster R2 cells expressing human PCFT assessed as inhibition of colony formation after 10 to 14 days; format: functional, cell-based, Cricetulus griseus
# [11] = tested on: KB; test: Antiproliferative activity against human KB cells expressing human RFC, FRalpha and PCFT assessed as reduction of viable cells after 96 hrs in the presence of 200 nM folic acid; format: functional, cell-based
# Summary of the method: (§3)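 Same 96 h CellTiter-blue proliferation set-up in folate-free RPMI/10% dFBS with 2 nM leucovorin. Run in parallel incubations that included 200 nM folic acid alongside the antifolate, to establish FR-dependent uptake.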
# [12] = tested on: IGROV-1; test: Antiproliferative activity against human IGROV1 cells expressing human RFC, FRalpha and PCFT assessed as reduction of viable cells after 96 hrs; format: functional, cell-based; conditions: IGROV-1, 96 h
# [13] = tested on: R2; test: Antiproliferative activity against chinese hamster R2 cells expressing human PCFT assessed as growth inhibition in the presence of 320 uM AICA; format: functional, cell-based; conditions: Cricetulus griseus
# Summary of the method: (§4)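 R2/hPCFT4 cells were grown in folate-free RPMI with 25 nM leucovorin and 10% dFBS and exposed to antifolate for up to 96 h. Rescue co-incubations used thymidine (10 µM), adenosine (60 µM) and AICA (320 µM), alone or combined. Viability was read by CellTiter-blue.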
# [14] = tested on: IGROV-1; test: Antitumor activity against human IGROV1 cells expressing human RFC, FRalpha and PCFT xenografted in SCID mouse assessed as tumor growth inhibition at 40 mg/kg, iv administered on days 3, 7, […], […], and […] postimplantation; format: functional
# [15] = Antiproliferative activity against chinese hamster PC43-10 expressing human RFC assessed as reduction of viable cells after 96 hrs; format: functional; conditions: Cricetulus griseus, PC43-10, 96 h
# [16] = tested on: Mus musculus; test: Toxicity in human IGROV1 cells expressing human RFC, FRalpha and PCFT xenografted SCID mouse assessed as reversible weight loss at 25 to 40 mg/kg, iv administered on days 3, 7, 11, 15, and 19 postimplantation; format: organism-based, IGROV-1; design: dose 25-40 mg/kg, route intravenous; conditions: in vivo
# Summary of the method: as §2
# [17] = Antiproliferative activity against chinese hamster RT16 cells expressing human FRalpha assessed as reduction of viable cells after 96 hrs in the presence of 200 nM folic acid; format: functional, cell-based; conditions: Cricetulus griseus, RT16, 96 h
# Summary of the method: as §3
# [18] = tested on: R2; test: Antiproliferative activity against chinese hamster R2 cells expressing human PCFT assessed as growth inhibition in the presence of 60 uM adenosine; format: functional, cell-based; conditions: Cricetulus griseus
# Summary of the method: as §4
# [19] = Antiproliferative activity against chinese hamster R2(VC) cells assessed as reduction of viable cells after 96 hrs; conditions: Cricetulus griseus
# [20] = tested on: KB; test: Antiproliferative activity against human KB cells expressing human RFC, FRalpha and PCFT assessed as reduction of viable cells after 96 hrs; format: functional, cell-based
# [21] = tested on: Mus musculus; test: Toxicity in human IGROV1 cells expressing human RFC, FRalpha and PCFT xenografted SCID mouse assessed as mortality at 25 to 40 mg/kg, iv administered on days 3, 7, […], […], and […] postimplantation; format: organism-based, IGROV-1; conditions: in vivo
# [22] = tested on: Mus musculus; test: Toxicity in human IGROV1 cells expressing human RFC, FRalpha and PCFT xenografted SCID mouse assessed as weight loss at 25 mg/kg, iv administered on days 3, 7, 11, 15, and 19 postimplantation measured on day 27 post last treatment; format: organism-based, IGROV-1; design: dose 25 mg/kg, route intravenous; conditions: in vivo
# Summary of the method: as §1
# [23] = tested on: Mus musculus; test: Toxicity in human IGROV1 cells expressing human RFC, FRalpha and PCFT xenografted SCID mouse assessed as weight loss at 40 mg/kg, iv administered on days 3, 7, 11, 15, and 19 postimplantation measured on day 10 post last treatment; conditions: in vivo
# [24] = tested on: IGROV-1; test: Antiproliferative activity against human IGROV1 cells expressing human RFC, FRalpha and PCFT assessed as reduction of viable cells after 96 hrs in the presence of 200 nM folic acid; format: functional, cell-based; conditions: IGROV-1, 96 h
# Summary of the method: as §3
# [25] = tested on: Mus musculus; test: Toxicity in human IGROV1 cells expressing human RFC, FRalpha and PCFT xenografted SCID mouse assessed as weight loss at 25 mg/kg, iv administered on days 3, 7, 11, 15, and 19 postimplantation measured on day 13; format: organism-based, IGROV-1; design: dose 25 mg/kg, route intravenous; conditions: in vivo
# Summary of the method: as §2
compound,measurement,setting,value
Nc1nc2[nH]c(CCCc3ccc(C(=O)N[C@@H](CCC(=O)O)C(=O)O)s3)cc2c(=O)[nH]1,IC50,[1],0.274 µM
same,Activity,[2],90%
same,Activity,[3],Non-toxic
same,Activity,[4],9.4%
same,inhibition,[5],18%
same,inhibition,[6],35%
same,T/C,[7],16%
same,T/C,[8],67%
same,IC50,[9],0.00069 µM
same,IC50,[10],0.0014 µM
same,IC50,[11],> 1 µM
same,IC50,[12],0.00055 µM
same,Activity,[13],inactive
same,T/C,[14],14%
same,IC50,[15],0.101 µM
same,Activity,[16],2.7%
same,IC50,[17],> 1 µM
same,Activity,[18],inactive
same,IC50,[19],0.288 µM
same,IC50,[20],0.00026 µM
same,Activity,[21],Non-toxic
same,Activity,[22],Non-toxic
same,Activity,[23],Non-toxic
same,IC50,[24],> 1 µM
same,Activity,[25],6.3%

# Reference: ChEMBL document CHEMBL1833876 (J Med Chem, 2011)
